Laboratory results: ChEMBL document CHEMBL1944571, “A bright approach to the immunoproteasome: development of LMP2/β1i-specific imaging probes” (Bioorg Med Chem, 2012)
Activity calls are given as the source filed them. No cut-off for these calls is given here.

Tests used:
[1] = biological target: T1, Proteasome subunit beta type-5 (Mus musculus) (UniProt O55234); experiment: Binding affinity to LMPX/[…] in mouse EL4 cells at 10 uM after 1.5 hrs by Western blotting; type: cell-based
T1 sequence (whole entry): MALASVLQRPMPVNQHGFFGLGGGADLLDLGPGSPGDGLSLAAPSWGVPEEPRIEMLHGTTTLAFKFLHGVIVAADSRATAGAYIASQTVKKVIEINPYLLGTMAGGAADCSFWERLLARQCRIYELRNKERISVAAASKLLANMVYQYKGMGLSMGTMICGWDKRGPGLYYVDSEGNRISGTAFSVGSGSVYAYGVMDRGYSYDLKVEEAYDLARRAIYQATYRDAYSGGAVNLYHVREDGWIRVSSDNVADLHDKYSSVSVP
Procedure, shortened: (§1)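 EL4 or PC-3 cells were exposed for 1.5 h to compound, DMSO vehicle, or 1 μM epoxomicin as positive control. Cells were washed in HBSS, lysed on ice for 1 h in non-denaturing NP-40/Triton buffer, and equal protein was resolved on 12% SDS-PAGE and blotted to PVDF. Blots were probed with subunit-specific antibodies and read by ECL. An upward band shift versus DMSO was scored as covalent modification.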

[2] = biological target: T2, Proteasome subunit beta type-8 (Mus musculus) (UniProt P28063); experiment: Binding affinity to LMP7/beta5i in mouse EL4 cells at 10 uM after 1.5 hrs by Western blotting; type: cell-based; procedure, shortened: as §1
T2 sequence (whole entry): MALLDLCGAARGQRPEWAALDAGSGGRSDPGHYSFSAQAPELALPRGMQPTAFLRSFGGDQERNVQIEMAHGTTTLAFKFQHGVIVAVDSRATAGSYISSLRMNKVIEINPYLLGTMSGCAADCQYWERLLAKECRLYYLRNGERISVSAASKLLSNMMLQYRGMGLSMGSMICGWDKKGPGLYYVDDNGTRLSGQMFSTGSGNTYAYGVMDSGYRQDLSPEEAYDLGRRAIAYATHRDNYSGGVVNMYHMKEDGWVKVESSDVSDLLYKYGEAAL

[3] = biological target: T3, Proteasome subunit beta type-6 (Homo sapiens) (UniProt P28072); experiment: Binding affinity to LMPY/beta1 in human PC3 cells at 10 to 20 uM after 1.5 hrs by Western blotting; type: cell-based; settings: PC-3; procedure, shortened: as §1
T3 sequence (whole entry): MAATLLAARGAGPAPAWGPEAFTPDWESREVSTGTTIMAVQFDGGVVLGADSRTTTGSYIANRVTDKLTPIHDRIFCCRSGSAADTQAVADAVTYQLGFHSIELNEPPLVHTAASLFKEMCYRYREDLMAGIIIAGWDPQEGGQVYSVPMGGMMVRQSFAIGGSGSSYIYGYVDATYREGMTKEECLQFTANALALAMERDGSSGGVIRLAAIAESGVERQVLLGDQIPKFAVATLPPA

[4] = biological target: T4, Proteasome subunit beta type-6 (Mus musculus) (UniProt Q60692); experiment: Binding affinity to LMPY/beta1 in mouse EL4 cells at 10 uM after 1.5 hrs by Western blotting; type: cell-based; procedure, shortened: as §1
T4 sequence (whole entry): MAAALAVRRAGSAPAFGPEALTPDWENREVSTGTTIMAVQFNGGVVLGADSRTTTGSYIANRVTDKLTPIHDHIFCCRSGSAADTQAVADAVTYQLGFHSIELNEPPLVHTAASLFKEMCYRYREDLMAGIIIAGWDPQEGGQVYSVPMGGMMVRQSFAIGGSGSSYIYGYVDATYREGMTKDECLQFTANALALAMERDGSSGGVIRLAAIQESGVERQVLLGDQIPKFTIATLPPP

[5] = biological target: T5, Proteasome subunit beta type-9 (Mus musculus) (UniProt P28076); experiment: Binding affinity to LMP2/beta1i in mouse EL4 cells at 10 uM after 1.5 hrs by Western blotting; type: cell-based; procedure, shortened: as §1
T5 sequence (whole entry): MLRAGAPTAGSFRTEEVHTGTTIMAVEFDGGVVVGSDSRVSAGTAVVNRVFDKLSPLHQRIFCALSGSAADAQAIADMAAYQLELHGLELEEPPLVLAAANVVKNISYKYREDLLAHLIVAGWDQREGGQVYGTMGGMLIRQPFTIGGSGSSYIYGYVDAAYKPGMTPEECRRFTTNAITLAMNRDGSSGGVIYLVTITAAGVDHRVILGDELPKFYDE

[6] = biological target: T6, Proteasome subunit beta type-8 (Homo sapiens) (UniProt P28062); experiment: Binding affinity to LMP7/beta5i in human PC3 cells at 10 to 20 uM after 1.5 hrs by Western blotting; type: cell-based; settings: PC-3; procedure, shortened: as §1
T6 sequence (whole entry): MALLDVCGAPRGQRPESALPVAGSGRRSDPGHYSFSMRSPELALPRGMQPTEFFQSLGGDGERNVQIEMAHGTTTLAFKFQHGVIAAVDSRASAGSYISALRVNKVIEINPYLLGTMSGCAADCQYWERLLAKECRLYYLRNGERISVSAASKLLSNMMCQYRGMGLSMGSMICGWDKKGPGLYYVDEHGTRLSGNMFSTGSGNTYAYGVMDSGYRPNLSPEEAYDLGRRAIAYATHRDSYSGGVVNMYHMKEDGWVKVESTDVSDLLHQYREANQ

[7] = biological target: T7, Proteasome Macropain subunit MB1 (Homo sapiens) (UniProt P28074); experiment: Binding affinity to LMPX/[…] in human PC3 cells at 10 to 20 uM after 1.5 hrs by Western blotting; type: cell-based; settings: PC-3; procedure, shortened: as §1
T7 sequence (whole entry): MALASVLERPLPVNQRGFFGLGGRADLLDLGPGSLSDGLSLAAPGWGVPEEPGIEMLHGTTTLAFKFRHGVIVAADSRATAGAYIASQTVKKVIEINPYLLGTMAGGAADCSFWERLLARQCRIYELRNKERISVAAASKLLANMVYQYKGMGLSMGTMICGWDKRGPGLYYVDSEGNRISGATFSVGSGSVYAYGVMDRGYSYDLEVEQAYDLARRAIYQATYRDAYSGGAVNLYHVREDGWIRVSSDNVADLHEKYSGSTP

[8] = biological target: T8, Proteasome subunit beta type-9 (Homo sapiens) (UniProt P28065); experiment: Binding affinity to LMP2/beta1i in human PC3 cells at 10 to 80 uM after 1.5 hrs by Western blotting; type: cell-based; settings: PC-3; procedure, shortened: as §1
T8 sequence (whole entry): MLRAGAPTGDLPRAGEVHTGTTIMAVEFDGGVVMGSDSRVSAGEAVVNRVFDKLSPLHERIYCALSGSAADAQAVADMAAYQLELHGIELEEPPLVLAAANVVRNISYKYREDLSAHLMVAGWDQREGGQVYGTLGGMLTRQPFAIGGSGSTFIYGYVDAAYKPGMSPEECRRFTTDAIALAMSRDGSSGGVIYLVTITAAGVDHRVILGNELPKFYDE

[9] = biological target: T5, Proteasome subunit beta type-9 (Mus musculus); experiment: Binding affinity to LMP2/beta1i in mouse EL4 cells at 1 uM after 1.5 hrs by Western blotting; type: cell-based; procedure, shortened: as §1
[10] = biological target: T5, Proteasome subunit beta type-9 (Mus musculus); experiment: Binding affinity to LMP2/beta1i in mouse EL4 cells at 5 uM after 1.5 hrs by Western blotting; type: cell-based; procedure, shortened: as §1
[11] = biological target: T8, Proteasome subunit beta type-9 (Homo sapiens); experiment: Binding affinity to LMP2/beta1i in human PC3 cells at 15 uM after 4 hrs by fluorescence microscopy analysis in presence of UK101 treated 1.5 hrs before compound treatment; settings: PC-3
[12] = biological target: T8, Proteasome subunit beta type-9 (Homo sapiens); experiment: Effect on LMP2/beta1i cellular distribution in human PC3 cells after 4 hrs by fluorescence microscopy analysis in presence of UK101 treated 1.5 hrs before compound treatment; type: cell-based; settings: PC-3
Procedure, shortened: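 PC-3 cells were grown on coverslips for 24–48 h, pretreated for 1.5 h with DMSO or 5 μM competitor, then given 15 μM probe for 4 h. Cells were washed, fixed in 4% paraformaldehyde, permeabilized with 0.2% Triton, and blocked. Where indicated, cells were stained with anti-LMP2 antibody, mounted with DAPI, and imaged by fluorescence microscopy, with intensity normalized to control.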

[13] = biological target: T8, Proteasome subunit beta type-9 (Homo sapiens); experiment: Binding affinity to LMP2/beta1i in human PC3 cells at 30 uM after 4 hrs by gel-fluorescence assay in presence of UK101 treated 1.5 hrs before compound treatment; type: cell-based; settings: PC-3
Procedure, shortened: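 PC-3 cells were pretreated for 1.5 h with DMSO or 1 μM competitor, then given 30 μM fluorescent probe for a further 4 h. Cells were washed, lysed, resolved by SDS-PAGE, and gels were imaged for in-gel fluorescence (λex 635 nm, λem 665 nm).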

[14] = biological target: T8, Proteasome subunit beta type-9 (Homo sapiens); experiment: Binding affinity to LMP2/beta1i in human PC3 cells at 30 uM after 4 hrs by gel-fluorescence assay in presence of UK101-Lys-Cbz treated 1.5 hrs before compound treatment; type: cell-based; settings: PC-3
Procedure, shortened: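 PC-3 cells were pretreated for 1.5 h with DMSO or 20 μM competitor, then incubated with 30 μM fluorescent probe for a further 4 h. Lysates were resolved by SDS-PAGE, and gels were imaged for in-gel fluorescence (λex 635 nm, λem 665 nm).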

[15] = biological target: T8, Proteasome subunit beta type-9 (Homo sapiens); experiment: Binding affinity to LMP2/beta1i in human PC3 cells at 30 uM after 4 hrs by fluorescence microscopy analysis in presence of UK101-Lys-Cbz treated 1.5 hrs before compound treatment; type: cell-based; settings: PC-3
[16] = biological target: T8, Proteasome subunit beta type-9 (Homo sapiens); experiment: Binding affinity to LMP2/beta1i in human PC3 cells after 4 hrs using typhoon imaging by gel fluorescence assay; type: cell-based; settings: PC-3
Procedure, shortened: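 PC-3 cells were treated with probe or DMSO vehicle for 4 h, with an epoxomicin control. Cells were washed in HBSS and lysed on ice for 1 h in NP-40/Triton X-100 buffer with protease inhibitors. Equal protein was run on 12% SDS-PAGE after denaturing at 100°C, and gels were scanned for fluorescence (λex 635 nm, λem 665 nm).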

| Activity [1] | Activity [2] | Activity [3] | Activity [4] | Activity [5] | Activity [6] | Activity [7] | Activity [8] | Activity [9] | Activity [10] | Activity [11] | Activity [12] | Activity [13] | Activity [14] | Activity [15] | Activity [16] | SMILES |
| --- | --- | --- | --- | --- | --- | --- | --- | --- | --- | --- | --- | --- | --- | --- | --- | --- |
| inactive | inactive | inactive | inactive | Active | inactive | inactive | Active | inactive | Active |  |  |  |  |  |  | CCCCCCC(=O)N[C@@H](CCCCNC(=O)OCc1ccccc1)C(=O)N[C@@H](CC(C)C)C(=O)[C@@]1(CO[Si](C)(C)C(C)(C)C)CO1 |
|  |  |  |  |  |  |  |  |  |  | inactive | inactive | inactive | inactive | inactive | Active | CCCCCCC(=O)N[C@@H](CCCCNC(=O)CCCCCNC(=O)COc1ccc(/C=C/c2ccc3n2[B-](F)(F)[N+]2=C(c4ccc[nH]4)C=CC2=C3)cc1)C(=O)N[C@@H](CC(C)C)C(=O)[C@@]1(CO[Si](C)(C)C(C)(C)C)CO1 |
